Source: PubChem BioAssay (several laboratories)
An excerpt weighted towards active compounds, which were near 1.9% of everything screened.
Neddylation inh: inhibitors of cullin neddylation, primary screen, biochemical, TR-FRET, uHTS, NAE and Ubc12; hit rate 0.58% among 360,000; inhibition, % at 25 µM; NEDD8-conjugating enzyme Ubc12 (Homo sapiens) + NEDD8-activating enzyme E1 regulatory …; in the data active means inhibition above about 36%
FXN GAA850 act: FXN promoter activators, primary screen, cell-based, luciferase luminescence, HEK293 lucGAA850. AID 540364, 2011. activation, % at 6 µM. hit rate 0.56% among 360,000. HEK293 lucGAA850 FXN promoter luciferase reporter, 24 h; percent of 10 µM SAHA response;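 active means activation above the average of all compounds screened plus 3 SD, cutoff fixed separately per campaign, cut at about 7.5% in these data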
Calb FLC: C. albicans growth inhibition with fluconazole, primary screen, CaCi-2 strain, Alamar Blue fluorescence; growth inhibition, % (concentration not given with the values); AID 1979, 2009; C. albicans CaCi-2 + fluconazole, 48 h; hit rate 0.57% among 300,000;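 active means growth inhibition above about 58% in most replicates, limit read from the data, passing the limit was not always enough; inconclusive means exactly half the replicates above a set limit; inactive means most replicates below a set limit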;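 further: all wells also contain fluconazole at 8 µg/ml as a sub-toxic cotreatment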
procasp3 activ: activators of human procaspase-3 D3A mutant, primary screen, biochemical, absorbance, PC-3 D3A mutant, single concentration. Caspase-3 (Homo sapiens), P42574. activation, % at 8.5 µM. recombinant procaspase-3 D3A, Ac-DEVD-pNA absorbance 405 nm. hit rate 0.11% among 330,000;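 active means activation above the mean of all tested compounds plus 3 SD, cut at about 21% in these data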
Target sequence (P42574 whole entry D9A/D28A/D175A): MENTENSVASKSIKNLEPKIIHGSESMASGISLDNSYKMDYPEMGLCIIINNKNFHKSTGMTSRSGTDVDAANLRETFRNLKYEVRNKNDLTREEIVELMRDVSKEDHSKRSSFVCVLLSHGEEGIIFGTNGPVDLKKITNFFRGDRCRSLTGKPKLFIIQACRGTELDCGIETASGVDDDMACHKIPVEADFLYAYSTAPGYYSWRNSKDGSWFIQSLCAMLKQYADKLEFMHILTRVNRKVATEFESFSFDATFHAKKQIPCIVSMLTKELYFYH
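assay system = Procaspase-3 D3A mutant | signal = absorbance at 405 nm, 0 and 120 min | times = 1 h preincubation plus 2 h reaction at 25 °C | repeats = single replicate | read-out = % activation between DMSO and enzyme-spiked controls | medium = Zinc-free HEPES saline buffer with Triton X-100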
HIF act: HIF pathway transcriptional activators, primary screen, cell-based, U2OS HRE-luciferase, luminescence. U2OS HRE-luciferase reporter; normalized: DMSO 0%, desferrioxamine 100%. activation, % at 7.5 µM (by protocol). hit rate 0.32% among 300,000. AID 1910, 2009;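 active means mean activation of at least 10% of the iron chelator positive control signal, with at least half of replicates also reaching 10%; inconclusive means mean and replicate majority disagree about reaching 10%; inactive means mean and most replicates under 10%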
proCasp7 act: procaspase-7 activators, primary screen, counter-screen for procaspase-3 activator project, biochemical, absorbance, HTS, human; Caspase-7 (Homo sapiens), P55210; recombinant procaspase-7, Ac-DEVD-pNA absorbance 405 nm; D23A/D198A/D206A triple mutant, cannot self-cleave; scale: DMSO 0, 5 µM enzyme 100; activation, % at 8.5 µM; hit rate 0.093% among 330,000; AID 463210, 2010;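 active means percent activation above the screen-wide mean plus 3 SD, cut at about 25% in these data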
Target sequence (P55210 whole entry D23A/D198A/D206A): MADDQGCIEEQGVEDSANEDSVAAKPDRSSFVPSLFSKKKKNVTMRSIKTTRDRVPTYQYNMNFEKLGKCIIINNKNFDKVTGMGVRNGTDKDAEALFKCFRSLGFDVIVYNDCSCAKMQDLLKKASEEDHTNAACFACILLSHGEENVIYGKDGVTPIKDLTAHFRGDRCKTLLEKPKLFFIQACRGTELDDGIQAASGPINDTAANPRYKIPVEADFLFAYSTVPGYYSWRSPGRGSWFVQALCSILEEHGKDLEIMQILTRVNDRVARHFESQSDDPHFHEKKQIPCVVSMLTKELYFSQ
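System: Uncleavable procaspase-7 mutant enzyme; Amount: 2 µM procaspase-7 mutant as dispensed; Schedule: 1 h compound preincubation, 2 h substrate cleavage, 25 °C; Measured by: 405 nm absorbance of p-nitroaniline; Evaluation: percent activation from buffer-corrected 0–120 min absorbance change; Control set: low DMSO alone, high DMSO plus 5 µM PC-7.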
GAA30 counter: GAA30 FXN promoter activators, confirmation, counter-screen for GAA850 frataxin promoter activator project, cell-based, luminescence, HEK293, lucGAA30, triplicate. activation, % at 6 µM. shares compounds with FXN GAA850 act. HEK293 lucGAA30 FXN promoter luciferase, 24 h; DMSO = 0%, 5 µM ipriflavone = 100%. hit rate 66% among 1,900. AID 588350, 2011;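 active means mean activation above the mean of solvent-only control wells plus 3 SD, cut at about 22% in these data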;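 further: counterscreen of GAA850 promoter hits where activity marks nonselective or luminescence artifacts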
GAA850 confirm: FXN GAA850 promoter activators in reporter cells, confirmation, cell-based, luminescence, HEK293 lucGAA850, triplicate. HEK293 lucGAA850 FXN promoter luciferase reporter, 24 h; 100% = activation by SAHA. hit rate 86% among 1,900. shares compounds with FXN GAA850 act. activation, % at 6 µM;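 active means mean activation above a set limit taken from the primary screen, cut at about 8% in these data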
Numbers stand for hits; . = inactive; ? = inconclusive; / = not tested or not shown.

SMILES	Neddylation inh	FXN GAA850 act	Calb FLC	procasp3 activ	HIF act	proCasp7 act	GAA30 counter	GAA850 confirm
O=C(CSC(=S)N1CCSCC1)c1ccc(Cl)cc1	.	9.8	.	.	.	.	114	42
COc1ccc(CC(N)c2csc(NC(=O)Nc3ccccc3Oc3ccccc3)n2)cc1 (stereo not drawn)	.	8.1	/	/	/	/	.	.
CCN(CC)S(=O)(=O)c1cc(NC(=O)CSc2nc3c(cc2C#N)C(=O)CC(C)(C)C3)ccc1C	.	10	.	.	.	.	.	.
COCCCN(C(=O)CSCc1c(C)noc1C)c1c(N)n(Cc2ccccc2)c(=O)[nH]c1=O	.	.	.	.	.	.	/	/
CCCN1C=CC(=C/C=C(\C#N)C(=O)OCC)C=C1	/	/	.	.	.	.	/	/
CCCCn1c2nc3ccccc3nc2c2c(=O)n(CCC(C)C)cnc21	.	.	.	.	/	.	/	/
CCCCn1c(SCc2ccc(Cl)cc2)nc2c1c(=O)[nH]c(=O)n2C	.	8.9	.	.	.	.	.	10
O=C(CCN1CCN(Cc2ccccc2)CC1)NNC(=O)c1ccc(Cl)c(Cl)c1	.	.	/	/	/	/	/	/
O=[N+]([O-])c1ccc(N/N=C/c2cccc(O)c2O)cc1	.	15	.	.	.	.	77	40
Cc1cc(C)c(NC(=O)CN(C)C(=O)CCN2C(=O)C3CCCCC3C2=O)c(C)c1 (stereo not drawn)	.	.	/	/	/	/	/	/
CN1CCC[C@H]1CCNc1ccc2c(=O)c3ccccc3n(C)c2c1	/	13	/	/	/	/	46	69
O=C(/C=C/c1ccc([N+](=O)[O-])cc1)c1ccccc(=O)c1O	.	9.5	/	/	/	/	.	.
O=c1c2ccccc2[nH]c2ccc(O)cc12	42	8.2	.	.	.	.	39	18
COc1ccc(-c2cnc(C(N)=O)c(=O)[nH]2)cc1	/	.	/	/	/	/	/	/
Cc1ccc(CN2C(=O)C(CC(C)C)Nc3ncnc(N4CCCCC4)c32)cc1 (stereo not drawn)	.	/	/	/	/	/	/	/
Cc1ccc(O)c(-n2nc3ccccc3n2)c1	.	9.2	.	.	.	.	114	35
CC1Cc2ccccc2N1C(=O)COC(=O)c1ccc(O)cc1 (stereo not drawn)	.	.	.	.	.	.	/	/
CCOC(=O)n1cnc2nc(N)nc(SC)c21	.	.	/	/	/	/	/	/
CC(=O)NC(c1cccc(F)c1)c1nc(-c2cccc(C(F)(F)F)c2)cs1 (stereo not drawn)	.	.	/	/	/	/	/	/
OC(c1cc(Cl)cc(Cl)c1)c1ncc(-c2ccccc2F)[nH]1 (stereo not drawn)	.	.	/	/	/	/	/	/
CCN1C(=O)/C(=C/c2cc(C)n(C)c2C)SC1=Nc1ccc(OC)cc1	.	9.9	.	.	.	.	.	14
CCOC(=O)c1sc(Nc2nc3ccc(OC)cc3s2)cc1C	.	.	.	.	.	.	/	/
Cc1cccc2cc(CN(C(=O)c3cnccn3)C3CCCCC3)c(Cl)nc12	.	7.6	.	.	.	.	.	.
CC(=O)NC(c1cc(Cl)c2cccnc2c1O)C(C)C (stereo not drawn)	.	.	/	.	/	.	/	/
CC1CN(c2ccc(Oc3ccccc3)cc2)c2nc3c(c(=O)n(CC(N)=O)c(=O)n3C)n2C1 (stereo not drawn)	.	18.0	.	.	.	.	.	.
SMILES	Neddylation inh	FXN GAA850 act	Calb FLC	procasp3 activ	HIF act	proCasp7 act	GAA30 counter	GAA850 confirm
O=C(O)c1ccc(N=Nc2c(O)ccc3ncccc23)cc1	.	8.5	?	.	.	.	108	39
COc1ccc(CCN(C)c2ccc(S(=O)(=O)N3CCCC3)cc2[N+](=O)[O-])cc1OC	.	9.9	.	.	.	.	.	11
CCOc1ccc2c(c1)c(N=Nc1cccc(C(=O)O)c1)c(O)n2C	.	8.8	?	.	.	.	107	38
Cc1ccn2c(NC3CCCC3)c(-c3ccncc3)nc2c1	/	.	.	.	.	.	/	/
CCN1CCN(c2ccc(NC(=O)c3ccc([N+](=O)[O-])o3)cc2Cl)CC1	.	.	?	/	.	/	/	/
COC(=O)C1=C(C)N=C2SCCC(=O)N2C1/C=C/c1ccccc1 (stereo not drawn)	.	8.0	.	.	.	.	.	.
COc1ccc(-c2coc3c(C(=O)NC4CCCCC4)cccc23)c(C)c1	.	.	/	/	/	/	/	/
COc1ccc(NC(=O)C(=O)Nc2cccc3ccccc23)c(OC)c1	.	.	.	.	.	.	/	/
Cc1cccc(-n2cc(-c3ccccc3)c3c(=O)[nH]cnc32)c1	.	8.9	.	.	.	.	23	11
O=S(=O)(NC1C2CC3CC(C2)CC1C3)c1ccccc1 (stereo not drawn)	.	.	/	.	/	.	/	/
CCc1cccc(CC)c1NC(=O)COC(=O)c1ccc2c(c1)S(=O)(=O)c1ccccc1C2=O	.	14.2	.	.	.	.	25.7	.
OCC1CCCN(C(=S)Nc2ccc(Oc3ccccc3)cc2)C1 (stereo not drawn)	.	11	.	.	.	.	105	34
NS(=O)(=O)c1cccc(NC(=O)CSc2nnc(NC3CC3)s2)c1	.	.	/	/	/	/	/	/
O=C(Cn1nc(-c2cccs2)ccc1=O)Nc1ccc(Br)cc1	.	.	.	.	.	.	/	/
O=C(Nc1cccc2ccccc12)c1ccc2sc([C@H]3C[C@H](O)[C@@H](CO)O3)nc2c1	.	.	/	/	/	/	/	/
COc1cc(Nc2nc3ccccc3nc2NS(=O)(=O)c2ccc([N+](=O)[O-])cc2)cc(OC)c1OC	.	.	/	.	.	.	/	/
O=C(CN1C(=O)c2cccc3cccc1c23)Nc1ccc2c(c1)OCO2	.	.	.	.	.	.	/	/
O=C(CSC1=NCCN1)Nc1cccc(C(F)(F)F)c1	.	9.6	.	.	.	.	25	21
CC1=CC(C)(C)Nc2ccc(OC(=O)CCN3C(=O)c4ccccc4C3=O)cc21	.	11	.	.	.	.	.	23
CC/C(=C\C1CCCCC1)C(NP(=O)(c1ccccc1)c1ccccc1)c1ccccc1 (stereo not drawn)	.	13.2	.	.	.	.	29.7	18.6
